The target in assay [1] is T1, Hematopoietic prostaglandin D synthase (Homo sapiens, UniProt O60760). The experiment in a line: Inhibition of human H-PGDS expressed in Escherichia coli BL21 assessed as rate of glutathione-chloro-dinitro benzene conjugation at 50 uM. The procedure, abridged: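 GSH–CDNB conjugation by E. coli BL21 DE3-expressed, GSH-affinity purified human H-PGDS (2.5 ng/ml). Buffer was 0.1 M Tris HCl pH 8.0 with 2 mM MgCl2, 1 mM CDNB, 2 mM GSH and 10% ethanol. Read at A340 nm over 10 min at 25 C. Percent inhibition at 50 uM inhibitor, mean ± SD of triplicates.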

Assay [2] addresses T1, Hematopoietic prostaglandin D synthase. Put plainly: Inhibition of human H-PGDS expressed in Escherichia coli BL21 assessed as rate of glutathione-chloro-dinitro benzene conjugation. The procedure, abridged: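 Recombinant human H-PGDS from E. coli BL21 DE3 (pET17b, uninduced), GSH-affinity purified. Reaction: 0.1 M Tris HCl pH 8.0, 2 mM MgCl2, 1 mM CDNB, 2 mM GSH, 2.5 ng/ml enzyme, 10% (v/v) ethanol. Conjugate formation followed at A340 nm over 10 min, 25 C. Eight inhibitor concentrations bracketing IC50, background-corrected for solvent. Nonlinear regression, triplicates, mean ± SEM.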

As a reminder, the inhibition is the percentage by which the read-out fell short of the control. Usually IC50 stands for the concentration that inhibits the measured activity by half.

T1 sequence (O60760 whole entry): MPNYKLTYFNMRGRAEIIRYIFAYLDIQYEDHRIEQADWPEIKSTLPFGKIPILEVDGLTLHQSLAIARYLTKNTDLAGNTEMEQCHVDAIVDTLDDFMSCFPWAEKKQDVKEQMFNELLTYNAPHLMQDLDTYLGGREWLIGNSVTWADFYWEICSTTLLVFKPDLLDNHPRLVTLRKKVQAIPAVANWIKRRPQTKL

As for `O=C(Nc1ccccc1)Nc1cccc(C(=O)O)c1`, the inhibition in assay [1] turned out to be 8.6%. Turning to `c1ccc(C(OC2CCN(CCCc3nnn[nH]3)CC2)c2ccccc2)cc1`, the inhibition in assay [1] was found to be 100%. Moreover, the concentration for half-maximal inhibition (IC50) in assay [2] came out at 1.8 µM.

Regarding `O=C(O)c1ccc2ccccc2c1Br`, the inhibition in assay [1] was determined as 5.1%. Take `O=C1OC(c2ccc(O)c(S(=O)(=O)O)c2)(c2ccc(O)c(S(=O)(=O)O)c2)c2c(Br)c(Br)c(Br)c(Br)c21` [SULFOBROMOPHTHALEIN]: in assay [1], the inhibition is 66.9%. For the same molecule, the half-inhibitory concentration (IC50) in assay [2] worked out at 27 µM. `O=C(c1ccccc1)c1cccs1`: the inhibition in assay [1] worked out at 78.2%. Further, the IC50 in assay [2] came to 9.2 µM. As to `CC1(C)Cc2c(-c3ccccc3)c(-c3ccc(Cl)cc3)c(CC(=O)O)n2C1`, the inhibition in assay [1] amounted to 0%. On to `COC(=O)Nc1nc2cc([S+]([O-])c3ccccc3)ccc2[nH]1` (stereo not given), for which, in assay [1], the inhibition turned out to be 0%. Same read-out and setting: under `O=C(O)Cc1ccccc1Nc1c(Cl)cccc1Cl` stands 0%; under `O=C(O)c1cc(/N=N/c2ccc(S(=O)(=O)Nc3ccccn3)cc2)ccc1O`, 0%; under `O=C(O)COc1ccc(C(=O)c2cccs2)c(Cl)c1Cl`, 0%.

As for `O=C(O)CCCCCC[C@H]1C(=O)NC(=O)N1CCC(O)C1CCCCC1` (stereo not given in full), the inhibition in assay [1] is 17%. On to `O=C(O)CCn1c2c(c3ccccc31)C[C@H](NS(=O)(=O)c1ccc(F)cc1)CC2`, for which, in assay [1], the inhibition was determined as 0%. Regarding `COC(=O)Nc1nc2cc(C(=O)c3cccs3)ccc2[nH]1`, the inhibition in assay [1] was determined as 42.6%. Still for that read-out and setting: the same measure for `Cc1cc(CC(=O)O)n(C)c1C(=O)c1ccc(Cl)cc1`: 0%. Take `COc1ccc(C(=O)c2cccs2)cc1`: the inhibition in assay [1] was found to be 41.8%. Further, the IC50 in assay [2] amounted to 105 µM. For `COC(=O)Nc1nc2ccc([S+]([O-])c3ccccc3)cc2[nH]1` (stereo not given) [OXFENDAZOLE], the IC50 in assay [2] was > 300 µM.

Regarding `Nc1c(S(=O)(=O)O)cc(Nc2ccc(Nc3nc(Cl)nc(Nc4ccccc4S(=O)(=O)O)n3)c(S(=O)(=O)O)c2)c2c1C(=O)c1ccccc1C2=O` [CIBACRON BLUE], the inhibition in assay [1] stood at 100%. Moreover, in assay [2], the IC50 stood at 0.2 µM. For `COc1ccc2c(c1)c(CC(=O)O)c(C)n2C(=O)c1ccc(Cl)cc1`, the inhibition in assay [1] stood at 0%. On to `C=C(CC)C(=O)c1ccc(OCC(=O)O)c(Cl)c1Cl` [ETHACRYNIC ACID], for which the inhibition in assay [1] amounted to 25.3%. For the same molecule, the IC50 in assay [2] was determined as 122 µM.

(Values after ChEMBL document CHEMBL1154723, “Identification and characterisation of new inhibitors for the human hematopoietic prostaglandin D2 synthase” (Eur J Med Chem, 2010).)
